# According to the EternaBench riboswitch data:
# Tested on: MS2 coat protein
# Test: apparent Kd, MS2 coat protein; higher = weaker binding; RNA-MaP array; FMN 200 µM where present
# Outline: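 Two titrations, one without ligand and one with constant ligand, were run with SNAP-549-labelled MS2 coat protein from 0.7 or 1.5 nM, doubling to 3 µM. The targets were designs transcribed by stalled E. coli RNA polymerase on Illumina sequencing-chip clusters, in 100 mM Tris-HCl pH 7.5, 80 mM KCl, 4 mM MgCl2, BSA, DTT, yeast tRNA and Tween-20. The apparent Kd is the median of filtered per-cluster binding-curve fits, with green signal normalised to red-channel RNA signal and control-cluster median Fmax.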
# [1] = designed as: OFF switch for flavin mononucleotide, no ligand
# [2] = ligand present: flavin mononucleotide, designed as: OFF switch for flavin mononucleotide
# [3] = designed as: ON switch for flavin mononucleotide, no ligand
# [4] = ligand present: flavin mononucleotide, designed as: ON switch for flavin mononucleotide
Sequence,apparent Kd [1] [µM],apparent Kd [2] [µM],apparent Kd [3] [µM],apparent Kd [4] [µM]
UGAAACUACGAGAAGGACAUGUGGUCCUUCAGUUACAUGAGGAUCACCCAUGUAGGAUAUCGUAGUUUCAGGAUCGUGAGAUCA,0.0347,0.0146,,
AACAGUACAGGAUAUACAUGAGGAUCACCCAUGUGAGAAUUAAGUGGCGUACCACAAUGUAGAAGGGUACUGGA,0.0774,0.0655,,
CGCAAGUAUACAUGAGGAUCACCCAUGUCAAUCAUGGUAUUCAGAAGGUACAAUUCAAUAUAUAGUAAGGAUAUGAAAUUUGCG,,,0.107,0.112
AAAAAACAUGAGGAUCACCCAUGUGAGGAUAUGAUGCGAAUAAAGAAAGAAGAAAGCAUCAGAAGGCACAUAUG,0.0866,0.254,,
GGAGACCUCACAGGAUAUGCUGGACUUUGUCCAGCAGAAGGGUGAAUACAUGAGGAUCACCCAUGUGGUCUCCAAAUAUUUAAU,,,1.17,0.0753
AAGCGAGGGACAGGAUAUGCGGCGAAACUCGCCGCAGAAGGGUCGACAUGAGGAUCACCCAUGUCCUUACGCUCCAAGUAGUGG,,,0.101,0.25
AAUUAUUUACAGAAGGAGUAAGAUUAUGUAUUACUAGGAUAUGUUCACAUGAGGAUCACCCAUGUACUAGUAGGUUUUUUAUGU,0.00696,0.00766,,
GGCAGAUGAGGAUAUACGUGCAAUCAGUGAUCCAGCCAUUAACAUGAGGAUCACCCAUGUAGAAGGCGUUUUCU,0.115,0.195,,
GGAUCAAUAGUCCACAUGAGGAUCACCCAUGUAGUAUUUUACAAGGAUAUGGUGGGACUUCGUGGCCAGAAGGUGUAAAGGAUC,,,0.194,0.0997
GAGGACUGAAUAAUAAGUAGAAAUACAUGAGGAUCACCCAUGUAGGAUAUCGUCAGGAAUACUGACGAGAAGGACAUACAGUCC,0.0141,0.0181,,
GUUAAGUGAGGAUAUGGUGAGUAGUGCCUGAGCGCUGCUCACCAGAAGGCACAUGAGGAUCACCCAUGUAUAAC,0.023,0.036,,
UAUGUUUUUGUGAGGAUAUACUUUGUUUGGUCGUAGUAGAAGGCACAUGAGGAUCACCCAUGUAGAUUUUUGGU,0.0227,0.0404,,
GCCAGAGCAGGAUAUUCAAUAAUUCACAUGAGGAUCACCCAUGUCCAGCGAAAGCUGGAAGGAGAAGGGCUCUGGC,0.0163,0.0137,,
AAUUCACAUGAGGAUCACCCAUGUCAGGAUAUGGUUUCACGGGUUUCGGUGCGUGAGGCCAGAAGGGACAGCUA,0.061,0.0737,,
UCUCGAUGUGUAGGAUAUCUGAUUACUAUGACAAGAGAAGGGCACAUGAGGAUCACCCAUGUGGAGGACCACUGGUUCAGAUUA,0.0312,0.0493,,
CAAUCACCCUCAUGUACCUGAGGACAUGAGGAUCACCCAUGUAAGGAUAUAGCCAUUAAAUCUAACUAGAAGGUAUAAAUAACC,1.01,0.523,,
AGACUGAAGCAAGGAUAUUGUAAAGUUAUCGUACAAGAAGGUGCUGUUUAUGUCUCUUUACAUGAGGAUCACCCAUGUUUUUAA,,,0.0226,0.0242
CGUGUGUGAACAGGAUAUUGGAACGUACCUCGCCACAUGAGGAUCACCCAUGUCGUUGCUCACGCCAAGAAGGGUUUACGCCUA,,,0.248,0.226
AACAGCUCGUCAGGAUAUAUUUUCUAAUUAUGUAUUUAUGUACAUGAGGAUCACCCAUGUUGUUAGUAGAAGGGACGAGCUGAA,0.0117,0.0121,,
GCUGCAUGCAGAGGAUAUAUAACAUGAGGAUCACCCAUGUUAAUAAUAUGGAUAAACCAGAUAGUAUAGAAGGCUGCAUGCAGC,0.0195,0.0238,,
GCGUACAUAUCAGGAUAUCAUUGAAUGGAUUAACUCAGUGAAUACAUGAGGAUCACCCAUGUGCUUGAGAAGGGAUUACUACGC,0.0146,0.0699,,
ACAUUAGUAUCACAUGUAUUACAUGAGGAUCACCCAUGUUACUAGGAUAUGUAUUAGAAUUUACAACAGAAGGAGUUAAUUUGU,0.00752,0.0077,,
UGGGUCACAGGAUAUACAUGAGGAUCACCCAUGUCGUAUUUCGUGGCGGAGAGCUCGAGUAGAAGGGUGCAUCC,0.119,0.0874,,
